In experiment [1] the test system is Mus musculus. The experiment in a line: Neuroprotective activity in APP/PS1 dE9 double transgenic mouse model assessed as improvement in spatial memory at 10 mg/kg, ip administered once daily for 30 consecutive days […] by morris water maze test. It is filed as functional, organism-based. As to conditions: time 36.0 day. An outline of the steps:
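Female APP/PS1 mice, 10 months old, about 30 g, 10 per group. Dosing was intraperitoneal in 1× PBS, once daily for one month (1 or 10 mg/kg test; 5 mg/kg donepezil). WT and untreated APP/PS1 controls got PBS. Morris water maze: training days 1–4, averaged escape latency. Day-5 probe trial ran 60 s with the platform removed, recording platform crossings and time per quadrant. Mean ± SEM.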

Experiment [2] concerns PC-12. The experiment in a line: Neuroprotective activity against Abeta1-42 induced rat PC12 cells assessed as decrease in JNK phosphorylation level at 10 uM preincubated for 3 hrs followed by Abeta1-42 induction and measured after 24 hrs by Western blot analysis. The class given is functional, cell-based. As to conditions: time 27.0 hrs. Put shortly:
(§1)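 Aβ1–42 challenge in PC12 cells was 10 μM for 24 h after 3 h pretreatment at 10 μM. SP600125 (1.25 μM) was added 0.5 h before pretreatment where used. Cells were lysed in RIPA and protein measured by BCA. Blotting used PVDF transfer, 5% BSA/TBST block for 2 h, primaries 1:1000 overnight at 4 °C, and HRP secondary for 2 h. Bcl-2/Bax ratio and band intensities were quantified.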

Experiment [3] has as its system PC-12. The experiment in a line: Neuroprotective activity against rat PC12 cells assessed as reversal of Abeta1-42 induced Bax expression at 10 uM preincubated for 3 hrs followed by Abeta1-42 induction and measured after 24 hrs by Western blot analysis. The class given is functional, cell-based. The following applies: time 27.0 hrs. Put shortly:
as §1
(In general: In western blotting, separated proteins are transferred to a membrane and probed.)

The subject of experiment [4] is PC-12. As to the kind of experiment: Induction of apoptosis in Abeta1-42 induced rat PC12 cells assessed as late apoptosis at 10 uM preincubated for 3 hrs followed by Abeta1-42 induction and measured after 24 hrs by Annexin V-FITC/PI staining based flow cytometry analysis (reference value: 0.7%). It is filed as functional. As to conditions: time 27 hrs. A general note: In flow cytometry, cells or beads pass a laser one at a time.

The subject of experiment [5] is PC-12. As to the kind of experiment: Neuroprotective activity against in Abeta1-42 induced rat PC12 cells assessed as effect on cleaved caspase-3 level at 10 uM preincubated for 3 hrs followed by Abeta1-42 induction and measured after 24 hrs in the presence of SP600125 by Western blot analysis. The class given is functional, cell-based. As to conditions: time 27.0 hrs. Put shortly:
as §1

Experiment [6] deals with Mus musculus. As to the kind of experiment: Anti-alzheimer activity in hippocampus of APP/PS1 dE9 double transgenic mouse model assessed as reduction in APP/beta-amyloid level at 10 mg/kg, ip administered once daily for 30 consecutive days by Western blot analysis. The class given is functional, organism-based. As to conditions: time 30.0 day. Put shortly: (§2)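 Hippocampal homogenates from dosed APP/PS1 mice were extracted in RIPA and protein measured by BCA. Samples were run by SDS electrophoresis, transferred to 0.22 μm PVDF for 90 min, blocked with 5% BSA in TBST for 2 h at RT, and probed with primaries 1:1000 overnight at 4 °C. HRP secondary was applied for 2 h at RT.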

For experiment [7], the system named is PC12. As to the kind of experiment: Restoration of mitochondrial membrane potential in Abeta1-42 induced rat PC12 cells at 10 uM preincubated for 3 hrs followed by Abeta1-42 induction and measured after 24 hrs by JC-1 staining based analysis. It is filed as cell-based. The following applies: time 27.0 hrs. Put shortly: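 PC12 cells pretreated 3 h, then exposed to 10 μM Aβ1–42 oligomer for 24 h. Cells were loaded with JC-1 (10 μg/mL, serum-free medium) for 30 min at 37 °C and washed twice in PBS. Plate-reader fluorescence was read as red (ex 560/em 595) and green (ex 485/em 535); Δψm = red/green ratio, normalized to control. Mean ± SEM, three experiments.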

For experiment [8], the system named is Mus musculus. As to the kind of experiment: Anti-alzheimer activity in cortex of APP/PS1 dE9 double transgenic mouse model assessed as reduction in neuronal apoptosis at 1 to 10 mg/kg, ip administered once daily for 30 consecutive days by immunofluorescence analysis. The class given is functional, organism-based. The following applies: dose 1-10 mg/kg, time 30.0 day. An outline of the steps: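 Brains from dosed female APP/PS1 mice (10 months) were fixed in 4% paraformaldehyde at 4 °C for 24–48 h, taken through a sucrose gradient and OCT, and cut into 15 μm sections. Sections were permeabilized with 0.3% Triton X-100, blocked in 10% BSA for 1 h, and incubated with primary antibody overnight at 4 °C (1:200). Secondary was 1:500 for 1 h at 25 °C, with DAPI counterstain and confocal imaging, in triplicate.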

Experiment [9] deals with Mus musculus. As to the kind of experiment: Anti-alzheimer activity in hippocampus of APP/PS1 dE9 double transgenic mouse model assessed as increase in the level of Map2 at 10 mg/kg, ip administered once daily for 30 consecutive days by Western blot analysis. The class given is functional, organism-based. The following applies: time 30.0 day. An outline of the steps:
as §2

The subject of experiment [10] is Mus musculus. The experiment in a line: Anti-alzheimer activity against APP/PS1 dE9 double transgenic mouse model assessed as improvement in exploration time for novel object at 10 mg/kg, ip administered once daily for 30 consecutive days measured on day 2 by novel object recognition test. The class given is functional, organism-based. The following applies: time 32.0 day. An outline of the steps: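 Same mouse cohort and ip PBS dosing schedule (1 or 10 mg/kg; donepezil 5 mg/kg). Novel object recognition: two objects, 5 min session, with exploration frequency and duration scored within 2–3 cm of objects. After 24 h one object was replaced by a novel object and a second 5 min session was recorded.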

The test system of experiment [11] is PC-12. As to the kind of experiment: Neuroprotective activity in rat PC12 cells assessed as reversal of Abeta1-42 induced caspase-3 activation at 10 uM preincubated for 3 hrs followed by Abeta1-42 induction and measured after 24 hrs by Western blot analysis. The class given is functional, cell-based. As to conditions: time 27.0 hrs. An outline of the steps:
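PC12 cells (DMEM, 10% FBS, 37 °C, 5% CO2) pretreated 3 h, then given 10 μM Aβ1–42 oligomer (10 mM DMSO stock aged 7 days at 37 °C, diluted in medium) for 24 h. RIPA lysates were blotted on PVDF, blocked in 5% BSA/TBST, and probed overnight at 4 °C for cleaved caspase-3 (1:1000), then HRP secondary. Band intensity was quantified; mean ± SEM of three experiments.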

The test system of experiment [12] is PC-12. As to the kind of experiment: Neuroprotective activity against in Abeta1-42 induced rat PC12 cells assessed as effect on ERK protein level at 10 uM preincubated for 3 hrs followed by Abeta1-42 induction and measured after 24 hrs by Western blot analysis. The following applies: time 27.0 hrs. It is filed as functional, cell-based. Put shortly: as §1
Experiment [13] has as its system PC-12. The experiment in a line: Neuroprotective activity against Abeta1-42 induced rat PC12 cells assessed as effect on Bcl2/Bax ratio level at 10 uM preincubated for 3 hrs followed by Abeta1-42 induction and measured after 24 hrs in the presence of SP600125 by Western blot analysis. As to conditions: time 27.0 hrs. The class given is functional, cell-based. An outline of the steps:
as §1

The subject of experiment [14] is PC-12. The experiment in a line: Neuroprotective activity in rat PC12 cells assessed as reversal of Abeta1-42 decreased in Bcl-2 expression level at 10 uM preincubated for 3 hrs followed by Abeta1-42 induction and measured after 24 hrs by Western blot analysis. It is filed as functional, cell-based. The following applies: time 27.0 hrs. Put shortly: as §1
Experiment [15] concerns Mus musculus. The experiment in a line: Anti-alzheimer activity in hippocampus of APP/PS1 dE9 double transgenic mouse model assessed as decrease in the level of caspase-3 activation at 10 mg/kg, ip administered once daily for 30 consecutive days by Western blot analysis. It is filed as functional, organism-based. The following applies: time 30.0 day. An outline of the steps:
as §2

Experiment [16] concerns PC-12. As to the kind of experiment: Neuroprotective activity against Abeta1-42 induced rat PC12 cells assessed as reduction in ROS level at 10 uM preincubated for 3 hrs followed by Abeta1-42 induction and measured after 24 hrs by y DCFH2-DA probe based analysis. As to conditions: time 27.0 hrs. It is filed as functional, cell-based. An outline of the steps:
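PC12 cells were pretreated 3 h at 10 μM, then given 10 μM Aβ1–42 for 24 h. Cells were loaded with DCFH-DA 10 μM in FBS-free DMEM for 30 min in the dark and washed. Fluorescence was read at Ex 488/Em 525 nm.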

The test system of experiment [17] is Mus musculus. The experiment in a line: Anti-alzheimer activity in hippocampus of APP/PS1 dE9 double transgenic mouse model assessed as decrease in MDA level at 1 to 10 mg/kg, ip administered once daily for 30 consecutive days […]. The class given is functional, organism-based. The following applies: dose 1-10 mg/kg, time 30.0 day.

Activity calls are given as the source filed them. The rule behind the calls is not given here.

As to `C=C[C@@]1(C)Cc2occ(C)c2[C@@H]2OC(=O)C(=C)[C@@H]21` [ISOLINDERALACTONE], the result in [1], in [2], in experiment [3], in [6], in experiment [7] and in [8] was Active. The result in [9], in experiment [10], in experiment [11], in experiment [14], in experiment [15] and in [16] was Active. The result in experiment [17] was Active. Moreover, the Activity in [4] came out at 0.4%. Besides, the outcome in [5], in experiment [12] and in [13] was inactive.

The values above are taken from ChEMBL document CHEMBL5390295, “Isolinderalactone Ameliorates the Pathology of Alzheimer's Disease by Inhibiting the JNK Signaling Pathway” (2023).
